Experimental data as given in ChEMBL document CHEMBL4017526, “Nanomolar Inhibitors of Glycogen Phosphorylase Based on β-d-Glucosaminyl Heterocycles: A Combined Synthetic, Enzyme Kinetic, and Protein Crystallography Study” (J Med Chem, 2017).
pKi: −log10 of the molar value. Activity calls are given as the source filed them. The calls are words filed in the database; no cut-off is given here.

Legend:
[1] = target: T1, Glycogen phosphorylase, liver form (Homo sapiens, UniProt P06737); test: Competitive inhibition of 6xHis-tagged human liver glycogen phosphorylase-a expressed in Escherichia coli BL21 Gold (DE3) assessed as release of inorganic phosphate using varying levels of glucose-1-phosphate and constant concentration of AMP and glycogen preincubated for 15 mins with AMP and glycogen followed by glucose-1-phosphate addition by Lineweaver-Burk plot method
T1 sequence (P06737 whole entry): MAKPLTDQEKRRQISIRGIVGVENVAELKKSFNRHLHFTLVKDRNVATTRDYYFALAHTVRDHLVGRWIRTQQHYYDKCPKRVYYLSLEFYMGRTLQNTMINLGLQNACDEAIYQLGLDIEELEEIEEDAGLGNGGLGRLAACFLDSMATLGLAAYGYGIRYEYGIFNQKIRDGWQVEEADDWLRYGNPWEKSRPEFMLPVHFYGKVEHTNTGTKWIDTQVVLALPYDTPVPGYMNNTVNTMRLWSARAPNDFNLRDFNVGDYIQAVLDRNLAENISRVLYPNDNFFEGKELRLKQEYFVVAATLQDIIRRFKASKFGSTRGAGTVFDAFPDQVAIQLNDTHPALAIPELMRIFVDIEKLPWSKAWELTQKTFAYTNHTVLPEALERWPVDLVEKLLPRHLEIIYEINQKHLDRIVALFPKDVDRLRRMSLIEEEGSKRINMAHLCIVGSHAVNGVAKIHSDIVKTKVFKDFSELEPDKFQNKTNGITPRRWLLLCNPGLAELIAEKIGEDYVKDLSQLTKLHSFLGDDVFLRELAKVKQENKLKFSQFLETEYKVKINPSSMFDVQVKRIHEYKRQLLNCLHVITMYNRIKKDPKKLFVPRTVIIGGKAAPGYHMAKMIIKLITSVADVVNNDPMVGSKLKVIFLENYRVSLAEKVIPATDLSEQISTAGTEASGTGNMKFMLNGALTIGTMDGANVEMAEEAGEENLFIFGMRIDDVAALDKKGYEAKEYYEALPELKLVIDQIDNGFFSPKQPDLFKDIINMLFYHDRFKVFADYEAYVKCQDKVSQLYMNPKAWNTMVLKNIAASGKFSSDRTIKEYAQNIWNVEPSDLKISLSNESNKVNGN

[2] = target: T2, Glycogen phosphorylase, muscle form (Oryctolagus cuniculus, UniProt P00489); test: Competitive inhibition of rabbit muscle glycogen phosphorylase-b in presence of varying levels of glucose-1-phosphate and constant concentration of glycogen and AMP preincubated for 15 mins with AMP and glycogen followed by glucose-1-phosphate addition by Lineweaver-Burk plot method
T2 sequence (P00489 whole entry): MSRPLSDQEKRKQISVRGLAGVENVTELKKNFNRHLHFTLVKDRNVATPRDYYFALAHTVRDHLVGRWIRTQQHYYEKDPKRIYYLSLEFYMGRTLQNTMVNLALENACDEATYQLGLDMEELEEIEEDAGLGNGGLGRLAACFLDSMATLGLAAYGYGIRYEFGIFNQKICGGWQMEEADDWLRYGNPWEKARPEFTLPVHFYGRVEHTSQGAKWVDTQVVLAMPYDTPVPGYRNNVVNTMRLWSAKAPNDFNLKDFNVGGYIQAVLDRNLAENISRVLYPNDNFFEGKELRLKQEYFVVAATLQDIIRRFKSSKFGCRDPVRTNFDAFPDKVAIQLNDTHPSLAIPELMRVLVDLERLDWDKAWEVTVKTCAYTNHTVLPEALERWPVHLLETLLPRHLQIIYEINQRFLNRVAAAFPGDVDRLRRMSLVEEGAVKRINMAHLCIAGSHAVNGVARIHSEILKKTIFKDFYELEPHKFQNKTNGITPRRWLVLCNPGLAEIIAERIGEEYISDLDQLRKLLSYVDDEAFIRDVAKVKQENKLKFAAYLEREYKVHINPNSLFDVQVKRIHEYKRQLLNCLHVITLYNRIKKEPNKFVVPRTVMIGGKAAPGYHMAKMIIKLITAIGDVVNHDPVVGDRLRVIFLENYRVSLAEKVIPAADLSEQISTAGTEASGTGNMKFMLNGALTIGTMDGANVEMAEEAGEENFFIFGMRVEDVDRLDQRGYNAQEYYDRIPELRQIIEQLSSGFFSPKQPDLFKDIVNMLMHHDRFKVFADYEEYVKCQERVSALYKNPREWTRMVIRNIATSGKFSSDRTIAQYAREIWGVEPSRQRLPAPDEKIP
Method in brief: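 Rabbit skeletal muscle GPb, 3 μg/mL, at 30 °C in the glycogen-synthesis direction. Buffer: 30 mM imidazole/HCl pH 6.8, 60 mM KCl, 0.6 mM EDTA, 0.6 mM DTT, 0.2% glycogen, 1 mM AMP. Glc-1-P at 2, 3, 4, 6 or 10 mM, added after 15 min enzyme–glycogen preincubation. Pi read at 850 nm by molybdate method from 1–4 min samples. Ki from 1/v vs [inhibitor]; three independent experiments, mean ± SD.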

[3] = target: T2, Glycogen phosphorylase, muscle form; test: Competitive inhibition of rabbit muscle glycogen phosphorylase-a in presence of varying levels of glucose-1-phosphate and constant concentration of glycogen and AMP preincubated for 15 mins with AMP and glycogen followed by glucose-1-phosphate addition by Lineweaver-Burk plot method
Method in brief: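 Rabbit muscle GPa at 3 μg/mL, 30 °C, synthesis direction. Medium: 30 mM imidazole/HCl pH 6.8, 60 mM KCl, 0.6 mM EDTA, 0.6 mM DTT, 0.2% glycogen. Enzyme–glycogen preincubated 15 min before Glc-1-P start. Samples at 1, 2, 3, 4 min quenched in SDS; phosphate measured at 850 nm. Ki derived from 1/v vs inhibitor concentration; three independent runs, mean ± SD.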

[4] = target: T3, Glycogen phosphorylase, muscle form (Oryctolagus cuniculus) (UniProt P00489); test: Competitive inhibition of rabbit muscle glycogen phosphorylase-b at 625 uM in presence of varying levels of glucose-1-phosphate and constant concentration of glycogen and AMP preincubated for 15 mins with AMP and glycogen followed by glucose-1-phosphate addition by Lineweaver-Burk plot method
T3 sequence (whole entry): T2 sequence (P00489 whole entry)

[5] = target: T2, Glycogen phosphorylase, muscle form
[6] = target: T2, Glycogen phosphorylase, muscle form; test: Inhibition of rabbit muscle glycogen phosphorylase
[7] = target: T1, Glycogen phosphorylase, liver form; test: Competitive inhibition of human liver glycogen phosphorylase-a assessed as release of inorganic phosphate using varying levels of glucose-1-phosphate and constant concentration of AMP and glycogen preincubated for 15 mins with AMP and glycogen followed by glucose-1-phosphate addition

| Compound | pKi [1] | pKi [2] | pKi [3] | also measured |
| --- | --- | --- | --- | --- |
| N[C@@H]1[C@@H](O)[C@H](O)[C@@H](CO)O[C@H]1c1nc(-c2ccccc2)n[nH]1 | 4.51 | 4.45 | 4.52 | – |
| N[C@@H]1[C@@H](O)[C@H](O)[C@@H](CO)O[C@H]1n1cc(-c2ccccc2)nn1 | – | – | – | inhibition [4]: inactive |
| N[C@@H]1[C@@H](O)[C@H](O)[C@@H](CO)O[C@H]1c1nc2ccccc2[nH]1 | – | 3.97 | – | – |
| O=c1[nH]c(=O)n([C@@H]2O[C@H](CO)[C@@H](O)[C@H](O)[C@H]2O)cc1F | – | – | – | pKi [5]: 5.10 to 5.26 |
| O[C@@H]1[C@@H](O)[C@H](c2nc(-c3ccccc3)c[nH]2)OC[C@H]1O | – | – | – | pKi [6]: 3.10 |
| N[C@@H]1[C@@H](O)[C@H](O)[C@@H](CO)O[C@H]1c1nc(-c2ccccc2)c[nH]1 | 5.56 | 5.57 | 5.51 | – |
| N[C@@H]1[C@@H](O)[C@H](O)[C@@H](CO)O[C@H]1c1nc(-c2ccc3ccccc3c2)n[nH]1 | 5.12 | 5.32 | 5.28 | – |
| O[C@@H]1[C@@H](O)[C@H](c2nc(-c3ccc4ccccc4c3)n[nH]2)OC[C@H]1O | – | – | – | pKi [6]: 3.31 |
| O=c1[nH]c(=O)n([C@@H]2O[C@H](CO)[C@@H](O)[C@@H](CO)[C@H]2O)cc1F | – | – | – | pKi [5]: 4.57 |
| OC[C@H]1O[C@@H](c2nnc(-c3ccccc3)[nH]2)[C@H](O)[C@@H](O)[C@@H]1O | – | – | – | pKi [7]: 5.87 |
| N[C@@H]1[C@@H](O)[C@H](O)[C@@H](CO)O[C@H]1n1cc(-c2ccc3ccccc3c2)nn1 | – | 3.45 | – | – |
| N[C@@H]1[C@@H](O)[C@H](O)[C@@H](CO)O[C@H]1c1nc(-c2ccc3ccccc3c2)c[nH]1 | 6.84 | 6.72 | 6.90 | – |
| O[C@@H]1[C@@H](O)[C@H](c2nc(-c3ccc4ccccc4c3)c[nH]2)OC[C@H]1O | – | – | – | pKi [6]: 4.00 |
